Measurements as given in ChEMBL document CHEMBL2321838, “Chemistry and pharmacological studies of 3-alkoxy-2,5-disubstituted-pyridinyl compounds as novel selective α4β2 nicotinic acetylcholine receptor ligands that reduce alcohol intake in rats” (J Med Chem, 2013).
Active and inactive are the calls of the source. The rule behind the calls is not given here.

Legend:
Rattus norvegicus [1] = organism: Rattus norvegicus; assay: Selectivity ratio of Ki for rat alpha3beta4 nACHR to rat alpha4beta2 nACHR
[2] = target: T1, Neuronal acetylcholine receptor; alpha3/beta4 (Rattus norvegicus, UniProt P04757+P12392); assay: Desensitization of rat alpha3beta4 nACHR expressed in HEK293 cells assessed as inhibition of 86Rb+ efflux preincubated for 10 mins measured after 2 hrs by liquid scintillation counting analysis; format: cell-based
Rattus norvegicus [3] = organism: Rattus norvegicus; assay: Selectivity ratio of Ki for rat alpha7 nACHR to rat alpha4beta2 nACHR
[4] = target: T1, Neuronal acetylcholine receptor; alpha3/beta4; assay: Agonist activity at rat alpha3beta4 nACHR expressed in HEK293 cells assessed as […] by liquid scintillation counting analysis; format: cell-based
Rattus norvegicus [5] = organism: Rattus norvegicus; assay: Displacement of [3H]-Epibatidine from rat nACHR fore-brain by liquid scintillation counting analysis
[6] = target: T2, Neuronal acetylcholine receptor; alpha4/beta2 (Homo sapiens, UniProt P17787+P43681); assay: Agonist activity at human alpha4beta2 nACHR expressed in HEK293 cells assessed as […] by liquid scintillation counting analysis; format: cell-based
Rattus norvegicus [7] = assay: Reduction of alcohol intake in alcohol-preferring rat at 1 mg/kg, sc after 24 hrs; format: functional, organism-based; parameters: dose 1 mg/kg
Method in brief: (§1)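 Adult male selectively bred alcohol-preferring (P) rats with two-bottle access (water, alcohol) in Richter tubes, 12:12 light–dark, 22 °C. After stable baseline, single s.c. injection of 0.33, 1 or 3 mg/kg or vehicle; alcohol and water intake (g/kg) read at 2, 4, 6 and 24 h. Crossover, random assignment, ≥3 days between injections, n = 18; mean ± SEM.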

Mustela putorius furo [8] = assay: Toxicity in ferret assessed as induction of stereotypical behavior at 1 to 30 mg/kg, sc measured for 60 mins; format: organism-based; parameters: dose 1-30 mg/kg, route subcutaneous; conditions: in vivo, 1 h
Method in brief: (§2)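 Male ferrets (0.9–1.5 kg), food withheld overnight, water ad libitum. After 30 min acclimation alone in an enclosure, single s.c. subscapular injection (1–30 mg/kg in 0.9% saline); emetic episodes and nausea-related stereotypical behaviours (gagging, licking, backward walking) scored by 60 min observation with video recording; n = 6.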

[9] = target: T2, Neuronal acetylcholine receptor; alpha4/beta2; assay: Agonist activity at human alpha4beta2 nACHR expressed in HEK293 cells assessed as […] by liquid scintillation counting analysis relative to nicotine; format: cell-based
Mustela putorius furo [10] = assay: Toxicity in ferret assessed as induction of emetic episodes at 1 to 30 mg/kg, sc measured for 60 mins; format: organism-based; parameters: dose 1-30 mg/kg, route subcutaneous; conditions: in vivo, 1 h; method in brief: as §2
Rattus norvegicus [11] = assay: Reduction of alcohol intake in sc dosed alcohol-preferring rat after 2 to 24 hrs relative to vehicle-treated control; format: functional, organism-based; method in brief: as §1
Rattus norvegicus [12] = assay: Reduction of alcohol intake in alcohol-preferring rat at […], sc after 2 to 24 hrs; format: functional, organism-based; parameters: dose 0.33 mg/kg
Rattus norvegicus [13] = assay: Reduction of alcohol intake in alcohol-preferring rat at 3 mg/kg, sc after 6 to 24 hrs; format: functional, organism-based; parameters: dose 3 mg/kg; method in brief: as §1
[14] = target: T1, Neuronal acetylcholine receptor; alpha3/beta4; assay: Displacement of [3H]-Epibatidine from rat alpha3beta4 nACHR expressed in HEK293 cell membranes by liquid scintillation counting analysis; parameters: species or system Membrane
[15] = target: Neuronal acetylcholine receptor; alpha4/beta2 (Rattus norvegicus) (UniProt P09483+P12390); assay: Ratio of (-)-nicotine Ki to compound Ki for rat alpha4beta2 nACHR; format: protein-complex assay
Mustela putorius furo [16] = assay: Toxicity in ferret assessed as reduction in locomotor behavior at 0.5 mg/kg, sc measured 1.05 mins to 1 hr post injection; format: organism-based; parameters: dose 0.5 mg/kg, route subcutaneous; conditions: in vivo
Method in brief: (§3)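 Male ferrets (0.9−1.5 kg), food withheld overnight, water ad libitum. Drug in 0.9% saline, given subcutaneously in the subscapular region after a 30 min acclimation in an individual polycarbonate enclosure. Emesis and nausea-linked behaviours (retching, oral stereotypy, backward walking, locomotion) were scored by 60 min observation with video recording. Affected animals were then given granisetron plus dexamethasone 1 mg/kg i.p.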

Mustela putorius furo [17] = assay: Toxicity in ferret assessed as increase in breathing at 0.5 mg/kg, sc measured for 60 mins; format: organism-based; parameters: dose 0.5 mg/kg, route subcutaneous; conditions: in vivo, 1 h; method in brief: as §3
Mustela putorius furo [18] = assay: Toxicity in ferret assessed as induction of retching at 0.5 mg/kg, sc measured for 60 mins; format: organism-based; parameters: dose 0.5 mg/kg, route subcutaneous; conditions: in vivo, 1 h; method in brief: as §3
Mustela putorius furo [19] = assay: Toxicity in ferret assessed as cessation of movement at 0.5 mg/kg, sc measured for 60 mins; format: organism-based; parameters: dose 0.5 mg/kg, route subcutaneous; conditions: in vivo, 1 h; method in brief: as §3
Mustela putorius furo [20] = assay: Toxicity in ferret assessed as induction of emetic episodes at 0.5 mg/kg, sc measured for 60 mins; format: organism-based; parameters: dose 0.5 mg/kg, route subcutaneous; conditions: in vivo, 1 h; method in brief: as §3
Mustela putorius furo [21] = assay: Toxicity in ferret assessed as backward walking episodes at 0.5 mg/kg, sc measured 2.20 mins post injection; format: organism-based; parameters: dose 0.5 mg/kg, route subcutaneous; conditions: in vivo, 132 s; method in brief: as §3
Mustela putorius furo [22] = assay: Toxicity in ferret assessed as induction of licking behavior at 0.5 mg/kg, sc measured 2.20 mins post injection; format: organism-based; parameters: dose 0.5 mg/kg, route subcutaneous; conditions: in vivo, 132 s; method in brief: as §3
[23] = target: Neuronal acetylcholine receptor; alpha3/beta4 (Rattus norvegicus) (UniProt P04757+P12392); assay: Agonist activity at rat alpha3beta4 nACHR expressed in HEK293 cells assessed as stimulation of 86Rb+ efflux after 2 hrs by liquid scintillation counting analysis relative to nicotine; format: cell-based
[24] = target: T2, Neuronal acetylcholine receptor; alpha4/beta2; assay: Desensitization of human alpha4beta2 nACHR expressed in HEK293 cells assessed as inhibition of 86Rb+ efflux preincubated for 10 mins measured after 2 hrs by liquid scintillation counting analysis; format: cell-based

T1 sequence (P04757 whole entry): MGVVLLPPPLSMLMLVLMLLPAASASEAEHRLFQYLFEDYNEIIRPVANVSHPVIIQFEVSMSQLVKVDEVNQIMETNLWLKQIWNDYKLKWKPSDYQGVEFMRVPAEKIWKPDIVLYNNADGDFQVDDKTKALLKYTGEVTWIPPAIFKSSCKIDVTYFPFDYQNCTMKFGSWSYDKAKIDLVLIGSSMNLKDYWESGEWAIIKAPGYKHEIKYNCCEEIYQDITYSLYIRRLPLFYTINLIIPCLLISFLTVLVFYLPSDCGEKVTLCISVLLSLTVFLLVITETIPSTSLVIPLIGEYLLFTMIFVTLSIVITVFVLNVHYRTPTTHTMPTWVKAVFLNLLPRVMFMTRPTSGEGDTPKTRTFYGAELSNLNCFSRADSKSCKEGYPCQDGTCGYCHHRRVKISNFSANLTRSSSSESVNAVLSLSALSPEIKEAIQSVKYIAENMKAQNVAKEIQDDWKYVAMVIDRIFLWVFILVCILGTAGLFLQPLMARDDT
T1 sequence (P12392 whole entry): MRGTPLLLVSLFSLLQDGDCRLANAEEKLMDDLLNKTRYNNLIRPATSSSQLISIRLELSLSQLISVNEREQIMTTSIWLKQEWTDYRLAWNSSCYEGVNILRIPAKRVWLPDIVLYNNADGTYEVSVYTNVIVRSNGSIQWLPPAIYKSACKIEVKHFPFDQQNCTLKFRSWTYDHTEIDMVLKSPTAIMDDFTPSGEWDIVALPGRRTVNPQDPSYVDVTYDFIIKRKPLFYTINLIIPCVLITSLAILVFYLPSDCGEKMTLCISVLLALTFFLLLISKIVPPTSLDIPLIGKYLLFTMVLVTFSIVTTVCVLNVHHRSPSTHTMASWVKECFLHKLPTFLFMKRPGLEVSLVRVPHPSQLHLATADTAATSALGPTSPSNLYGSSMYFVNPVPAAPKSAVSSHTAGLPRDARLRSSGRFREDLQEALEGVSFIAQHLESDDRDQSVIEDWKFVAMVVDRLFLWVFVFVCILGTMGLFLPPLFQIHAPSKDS
T2 sequence (P17787 whole entry): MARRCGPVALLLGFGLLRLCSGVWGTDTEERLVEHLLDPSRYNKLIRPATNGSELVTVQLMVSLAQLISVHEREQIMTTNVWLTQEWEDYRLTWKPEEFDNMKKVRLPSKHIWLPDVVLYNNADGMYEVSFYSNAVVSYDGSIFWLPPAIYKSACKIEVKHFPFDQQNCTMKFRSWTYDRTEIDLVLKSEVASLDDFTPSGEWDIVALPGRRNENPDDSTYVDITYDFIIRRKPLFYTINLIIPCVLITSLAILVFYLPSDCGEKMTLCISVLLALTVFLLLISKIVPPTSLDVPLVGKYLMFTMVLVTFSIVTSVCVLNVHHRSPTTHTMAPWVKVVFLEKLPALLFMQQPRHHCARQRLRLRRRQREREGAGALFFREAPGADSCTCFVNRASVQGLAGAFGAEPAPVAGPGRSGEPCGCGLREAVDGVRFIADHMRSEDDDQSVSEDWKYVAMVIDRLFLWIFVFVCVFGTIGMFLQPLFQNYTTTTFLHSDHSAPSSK
T2 sequence (P43681 whole entry): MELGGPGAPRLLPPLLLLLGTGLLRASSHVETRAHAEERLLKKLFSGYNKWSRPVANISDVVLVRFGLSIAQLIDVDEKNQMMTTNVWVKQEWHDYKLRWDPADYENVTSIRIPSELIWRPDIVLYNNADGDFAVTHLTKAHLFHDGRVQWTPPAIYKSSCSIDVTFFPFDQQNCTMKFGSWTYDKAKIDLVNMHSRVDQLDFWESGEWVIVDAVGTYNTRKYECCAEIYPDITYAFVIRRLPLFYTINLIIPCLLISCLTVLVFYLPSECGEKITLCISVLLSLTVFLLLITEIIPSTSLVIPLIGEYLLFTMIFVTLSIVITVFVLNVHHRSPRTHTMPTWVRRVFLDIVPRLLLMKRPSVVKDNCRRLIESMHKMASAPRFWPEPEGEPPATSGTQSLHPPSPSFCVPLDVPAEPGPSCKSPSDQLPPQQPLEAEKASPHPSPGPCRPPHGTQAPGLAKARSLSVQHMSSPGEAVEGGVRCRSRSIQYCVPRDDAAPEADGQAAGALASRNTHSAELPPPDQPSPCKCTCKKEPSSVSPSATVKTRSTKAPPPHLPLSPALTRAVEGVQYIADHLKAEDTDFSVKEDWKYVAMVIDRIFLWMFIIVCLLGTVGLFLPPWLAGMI

Cc1ncc(C#CCCCCCl)cc1OC[C@@H]1CCN1
Ratio Ki (Rattus norvegicus [1]): 17000 | IC50 [2]: > 10 µM | Ratio Ki (Rattus norvegicus [3]): 13000 | EC50 ([4]; hek293): Not Active | Ratio Ki (Rattus norvegicus [5]): 32 | EC50 ([6]; hek293): Not Active

CCCCC#Cc1cnc(C)c(OC[C@@H]2CCN2)c1
Activity (Rattus norvegicus [7]): Active | Activity (Mustela putorius furo [8]): Non-toxic | Ratio Ki (Rattus norvegicus [1]): 19000 | IC50 [2]: > 10 µM | Ratio Ki (Rattus norvegicus [3]): 7800 | Emax [9]: 15% | EC50 ([4]; hek293): Not Active | Activity (Mustela putorius furo [10]): Non-toxic | Activity (Rattus norvegicus [11]): Dose-dependent effect | Activity (Rattus norvegicus [12]): inactive | Activity (Rattus norvegicus [13]): Active

CCCCC#Cc1cnc(C(F)(F)F)c(OC[C@@H]2CCN2)c1
Ki [14]: > 100 µM | Ratio Ki (Rattus norvegicus [5]): > 100000

Cc1ncc(C#CCCCCO)cc1OC[C@@H]1CCN1
Ratio Ki (Rattus norvegicus [1]): 70000 | IC50 [2]: > 10 µM | Ratio Ki (Rattus norvegicus [3]): 40000 | Emax [9]: 20% | EC50 ([4]; hek293): Not Active | Ratio Ki [15]: 2 | EC50 ([6]; read-out: EC50): 0.45 µM

Cc1ncc(C#CC2CC2)cc1OC[C@@H]1CCN1
Ratio Ki (Rattus norvegicus [1]): 16000 | IC50 [2]: > 10 µM | Ratio Ki (Rattus norvegicus [3]): 16000 | Emax [9]: 17% | EC50 ([4]; hek293): Not Active

c1cnc2cc3c(cc2n1)[C@@H]1CNC[C@H]3C1 [VARENICLINE]
Activity (Mustela putorius furo [16]): Toxic | Activity (Mustela putorius furo [17]): Toxic | Activity (Mustela putorius furo [18]): Toxic | Activity (Mustela putorius furo [19]): Toxic | Activity (Mustela putorius furo [20]): Non-toxic | EC50 ([4]; read-out: EC50): 21 µM | Activity (Mustela putorius furo [21]): Toxic | Activity (Mustela putorius furo [22]): Toxic

OCCCCC#Cc1cncc(OC[C@@H]2CCN2)c1
Emax [23]: 12% | IC50 [24]: 0.011 µM | Ratio Ki (Rattus norvegicus [1]): 31000 | Ratio Ki (Rattus norvegicus [3]): 11000 | EC50 ([4]; read-out: EC50): 30 µM

Cc1ncc(C#CCCCCF)cc1OC[C@@H]1CCN1
IC50 [2]: > 10 µM | EC50 ([4]; hek293): Not Active | EC50 ([6]; hek293): Not Active

CCCCC#Cc1cnc(C)c(OC[C@@H]2CCCN2)c1
EC50 ([4]; hek293): Not Active | EC50 ([6]; hek293): Not Active
